Assay results collected from several papers.
Compare with care: the assays were run in different laboratories.
Cell line: HT-29
Effect on: cell growth or viability

| SMILES | assay | conditions | inhibition [%] |
| --- | --- | --- | --- |
| COc1ccc(C(=O)/C=C/c2c(F)cccc2Cl)cc1S(N)(=O)=O | SRB | 10 µM | 92 |
| O=C1Nc2ccccc2/C1=N/NC(=O)c1cc2ccccc2[nH]1 | – | 30 µM | 75.4 |
| COc1ccc(C2=Nn3c(NN=C4C(=O)Nc5ccc(OC)cc54)nnc3SC2)cc1 | SRB | 10 µM | 24 |
| Cn1c(=O)c(NN=C2C(=O)Nc3ccc(Cl)cc32)nc2ccccc21 | – | 30 µM | 16.1 |
| COc1ccc(C(=O)/C=C/c2ccccc2Br)cc1S(N)(=O)=O | SRB | 10 µM | 117 |
| COc1ccc2c(c1)C(=NNc1nc3ccccc3n(C)c1=O)C(=O)N2 | – | 30 µM | 48.5 |
| O=C1Nc2ccc(F)cc2/C1=N/NC(=O)c1cc2ccccc2[nH]1 | – | 30 µM | 13.9 |
| COc1ccc(C(=O)/C=C/c2ccc3ccccc3c2)cc1S(N)(=O)=O | SRB | 10 µM | 126 |
| COc1ccc(-c2nc(NN=C3C(=O)Nc4ccccc43)c3ccccc3n2)cc1OC | – | 30 µM | 38.1 |
| COc1ccc2c(c1)/C(=N/NC(=O)c1cc3ccccc3[nH]1)C(=O)N2C | – | 30 µM | 90.8 |
| COc1ccc(C(=O)/C=C/c2cccc(Cl)c2Cl)cc1S(N)(=O)=O | SRB | 10 µM | 106 |
| CN1C(=O)/C(=N\NC(=O)c2cc3ccccc3[nH]2)c2cc(Cl)ccc21 | – | 30 µM | 92.4 |
| COc1ccc(-c2nc(NN=C3C(=O)Nc4ccc(F)cc43)c3ccccc3n2)cc1OC | – | 30 µM | 9.6 |
| O=C1Nc2ccc(Br)cc2/C1=N/NC(=O)c1cc2ccccc2[nH]1 | – | 30 µM | 64.5 |
| COc1ccc(C(=O)/C=C/c2cccnc2)cc1S(N)(=O)=O | SRB | 10 µM | 76 |
| COc1cc2ncnc(NN=C3C(=O)Nc4ccccc43)c2cc1OC | – | 30 µM | 38.7 |
| O=C1Nc2ccccc2C1=NNc1nnc2n1N=C(c1ccccc1)CS2 | SRB | 10 µM | 28 |
| COc1ccccc1/C=C/C(=O)c1ccc(OC)c(S(N)(=O)=O)c1 | SRB | 10 µM | 81 |
| Cn1c(=O)c(NN=C2C(=O)Nc3ccc(Br)cc32)nc2ccccc21 | – | 30 µM | 49.4 |
| CCN(CC)CCNC(=O)c1c(C)[nH]c(/C=C2\C(=O)Nc3ccc(F)cc32)c1C | – | 30 µM | 59.5 |
| COc1cccc2c1C(=O)c1c(O)c3c(c(O)c1C2=O)C[C@@](O)(C(=O)CO)C[C@@H]3O[C@H]1C[C@H](N)[C@H](O)[C@H](C)O1 | SRB | 10 µg/mL, 48 h | 97.1 |
